In ChEMBL document CHEMBL3085653, “Synthesis and evaluation of hexahydropyrimidines and diamines as novel hepatitis C virus inhibitors” (Eur J Med Chem, 2013):
Structures can show the parent of a compound that is named as a salt. Activity calls are given as the source filed them. No cut-off for these calls is given here.

Assays:
Hepatitis C virus [1] = test: Antiviral activity against HCV assessed as prevention of infectious virions release into cell culture supernatant by viral supernatant transfer assay; type: functional, organism-based; settings: Hepacivirus hominis
[2] = Cytotoxicity against human HuH7 cells; type: cell-based, Huh-7
Hepatitis C virus [3] = test: Antiviral activity against cell culture derived HCV expressing NS5A-GFP fusion protein infected in human HuH7 cells assessed as inhibition of viral life cycle after 72 hrs by Hoechst-33342 staining-based confocal microscopy; type: functional, organism-based, Hepacivirus hominis; settings: Huh-7, 72 h
[4] = Selectivity index, ratio of CC50 for human HuH7 cells to EC50 for cell culture derived HCV expressing NS5A-GFP fusion protein; design: species or system Huh-7
Method in brief: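 Index is CC50 divided by EC50. Both values come from the same 10-point dose response in naïve Huh-7 cells infected with NS5A-GFP HCVcc (MOI 1), read at 72 h post-infection. EC50 taken from GFP-positive infection and CC50 from Hoechst nuclei counts, by confocal imaging. Duplicates with quadruplicate measurements.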

[5] = Chemical stability in cell culture medium assessed as formation of N1,N3-dibenzylpropane-1,3-diamine at 37 degC after 2 days by LC/MS analysis; type: physicochemical; settings: 48 h
Method in brief: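 Compound incubated with cells in culture medium at 37 °C for two days. Supernatant then analysed by LC/MS for the parent compound and the ring-opened diamine.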

[6] = Metabolic stability in liver microsomes (unknown origin) assessed as formation of N1,N3-dibenzylpropane-1,3-diamine by mass spectrum analysis; type: ADME, Microsome
Hepatitis C virus [7] = test: Antiviral activity against HCV pseudoparticle expressing envelope protein E1 and E2 assessed as inhibition of E1/E2-mediated viral entry into human Huh7 cells treated for 1 hr prior to viral inoculation followed by compound washout 12 hrs post viral inoculation measured after 72 hrs by GFP reporter gene-based confocal microscopic analysis; type: functional, organism-based, Hepacivirus hominis; settings: Huh-7
Hepatitis C virus [8] = test: Antiviral activity against HCV expressing GFP infected in human HuH7 cells assessed as inhibition of viral RNA replication after 72 hrs by Hoechst-33342 staining-based confocal microscopy; type: functional, organism-based, Hepacivirus hominis; settings: Huh-7, 72 h
Method in brief: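 Huh-7 replicon cells expressing GFP seeded at 2000 cells/well and incubated overnight, then given serially diluted compounds for 72 h. Cells fixed in 2% PFA and nuclei stained with Hoechst 33342 (10 μg/mL). Automated confocal imaging used: RNA replication read as GFP expression, cytotoxicity as nucleus counts. EC50 calculated by non-linear regression.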

SMILES | Activity (Hepatitis C virus [1]) | CC50 [2] | EC50 (Hepatitis C virus [3]) | Ratio CC50/EC50 [4] | Stability [5] | Stability [6] | EC50 (Hepatitis C virus [7]) | EC50 (Hepatitis C virus [8])
Cc1ccc(C2N(Cc3ccccc3)CCCN2Cc2ccccc2)o1 | Active | > 50 µM | > 50 µM |  |  |  |  | 
FC(F)(F)c1cccc(C2N(Cc3ccccc3)CCCN2Cc2ccccc2)c1 | Active | > 50 µM | 6.5 µM | >7.7 |  |  |  | 
O=C(NCCCNC(=O)c1ccccc1)c1ccccc1 |  | > 50 µM | > 50 µM |  |  |  |  | 
COc1cccc(CN2CCCN(Cc3ccccc3F)C2c2ccc(C(F)(F)F)cc2)c1 (stereo unspecified) | Active | 23 µM | 2.7 µM | 8.5 |  |  |  | 
CC(CNCCCNCC(C)c1ccccc1)c1ccccc1 (stereo unspecified) |  | 18 µM | 1.2 µM | 15 |  |  |  | 
COc1ccc(CN2CCCN(Cc3ccc(OC)cc3)C2c2ccc(C(F)(F)F)cc2)cc1 | Active | 34 µM | 1.6 µM | 21 |  |  |  | 
COc1ccc(CNCC2CCCN(Cc3ccc(OC)cc3)C2)cc1 (stereo unspecified) |  | 34.5 µM | 1.1 µM | 31 |  |  |  | 
CN(C)c1ccc(CNCCCCNCc2ccc(N(C)C)cc2)cc1 |  | 11 µM | 0.32 µM | 34 |  |  |  | 
COc1ccc(CN2CCCN(Cc3ccc(OC)cc3)C2c2ccc(F)cc2)cc1 | Active | 38 µM | 1.9 µM | 20 |  |  |  | 
CN(C)c1ccc(C2N(Cc3ccccc3)CCN2Cc2ccccc2)cc1 |  | > 50 µM | > 50 µM |  |  |  |  | 
COc1ccc(CN2CCCN(Cc3ccc(OC)cc3)C2c2cccc(C(F)(F)F)c2)cc1 | Active | 43 µM | 3.2 µM | 13 |  |  |  | 
COc1ccc(CN2CCCN(Cc3ccc(OC)cc3)C2c2ccc(C#N)c(F)c2)cc1 | Active | 29 µM | 1.9 µM | 15 |  |  |  | 
CC1N(Cc2ccccc2)CCN1Cc1ccccc1 |  | > 50 µM | > 50 µM |  |  |  |  | 
c1ccc(CNCCCCCNCc2ccccc2)cc1 |  | 29 µM | 0.61 µM | 48 |  |  |  | 
c1ccc(CNCCCNCc2ccccc2)cc1 |  | 27 µM | 4.6 µM | 5.9 |  |  |  | 
c1ccc(CNCCOCCNCc2ccccc2)cc1 |  | 28 µM | 1.7 µM | 16 |  |  |  | 
CN(C)c1ccc(CNCCCNCc2ccc(N(C)C)cc2)cc1 |  | 17 µM | 0.88 µM | 19 |  |  |  | 
COc1ccc(CNCCCNCc2ccc(OC)cc2)cc1 |  | 33 µM | 1.5 µM | 22 |  |  |  | 
c1ccc(CN2CCCN(Cc3ccccc3)C2)cc1 | Active | > 50 µM | > 50 µM |  |  |  |  | 
NCCCCNCCCN [SPERMIDINE TRIHYDROCHLORIDE] |  | > 50 µM | > 50 µM |  |  |  |  | 
O=C1N(Cc2ccccc2)CCCN1Cc1ccccc1 | Active | > 50 µM | > 50 µM |  |  |  |  | 

SMILES | Activity (Hepatitis C virus [1]) | CC50 [2] | EC50 (Hepatitis C virus [3]) | Ratio CC50/EC50 [4] | Stability [5] | Stability [6] | EC50 (Hepatitis C virus [7]) | EC50 (Hepatitis C virus [8])
Fc1ccccc1CN1CCCN(Cc2ccccc2Cl)C1c1cccc(C(F)(F)F)c1 (stereo unspecified) | Active | > 50 µM | 11 µM | >4.5 |  |  |  | 
NCCCNCCCCNCCCN [SPERMINE] |  | > 50 µM | > 50 µM |  |  |  |  | 
c1ccc(CNCCNCc2ccccc2)cc1 |  | > 50 µM | > 50 µM |  |  |  |  | 
CN(C)c1ccc(CN2CCCN(Cc3ccc(N(C)C)cc3)C2c2ccc(C(F)(F)F)cc2)cc1 | Active | 23 µM | 1.5 µM | 15 |  |  |  | 
CC1N(Cc2ccccc2)CCCN1Cc1ccccc1 | Active | > 50 µM | 3.7 µM | >14 |  |  |  | 
c1ccc(CN2CCCN(Cc3ccccc3)C2c2ccncc2)cc1 | Active | > 50 µM | 4.3 µM | >12 | Unstable | Unstable | 4 µM | > 50 µM
CN(C)c1ccc(C2N(Cc3ccccc3)CCCN2Cc2ccccc2)cc1 | Active | > 50 µM | 25 µM | >2 |  |  |  | 
CN(C)c1ccc(CN2CCCN(Cc3ccc(N(C)C)cc3)C2c2ccncc2)cc1 | Active | 14 µM | 0.83 µM | 17 |  |  |  | 
CC(=O)N(CCCCN(Cc1ccccc1)C(C)=O)Cc1ccccc1 |  | > 50 µM | > 50 µM |  |  |  |  | 
CN(C)c1ccc(CN2CCCN(Cc3ccc(N(C)C)cc3)C2c2ccc(F)cc2)cc1 | Active | 15 µM | 1.3 µM | 12 |  |  |  | 
COc1ccc(CNCCCCNCc2ccc(OC)cc2)cc1 |  | 32 µM | 0.38 µM | 84 |  |  |  | 
c1ccc(CN2CCN(Cc3ccccc3)C2c2ccncc2)cc1 |  | > 50 µM | > 50 µM |  |  |  |  | 
COc1ccc(CN2CCCC(CNc3ccc(OC)cc3)C2)cc1 (stereo unspecified) |  | > 50 µM | 11 µM | >4.7 |  |  |  | 
COc1ccc(CN2CCCN(Cc3ccc(OC)cc3)C2c2ccc(N(C)C)cc2)cc1 | Active | 28 µM | 1.3 µM | 22 |  |  |  | 
c1ccc(NCCCCNc2ccccc2)cc1 |  | > 50 µM | > 50 µM |  |  |  |  | 
COc1ccc(CN2CCCN(Cc3ccc(OC)cc3)C2c2ccncc2)cc1 | Active | 23 µM | 1.5 µM | 15 |  |  |  | 
CC(C(=O)NCCCNC(=O)C(C)c1ccccc1)c1ccccc1 (stereo unspecified) |  | > 50 µM | > 50 µM |  |  |  |  | 
NCCCCN [PUTRESCINE DIHYDROCHLORIDE] |  | > 50 µM | > 50 µM |  |  |  |  | 
COc1ccc(CN2CCCN(Cc3ccc(OC)cc3)C2c2ccc(C#N)cc2)cc1 | Active | 20 µM | 1.5 µM | 13 |  |  |  | 
COc1cccc(CN2CCCN(Cc3ccccc3F)C2c2ccncc2)c1 (stereo unspecified) | Active | > 50 µM | 4.7 µM | >11 |  |  |  | 
c1ccc(CCNCCCNCCc2ccccc2)cc1 |  | 12 µM | 1.1 µM | 11 |  |  |  | 
